The subject of assay [1] is Mus musculus. The experiment in a line: Effective dose to inhibit 50% of mouse arachidonic acid induced ear edema assay. Format: functional. The essentials: (§1)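 Groups of 10 male CF1 mice (18–20 g). Compound in acetone is applied topically to both ears just before 1 mg arachidonic acid in acetone is applied to one ear; the other ear serves as control. Mice are killed 60 min later and 6-mm ear punches weighed; swelling is the weight difference. %Inhibition = [(C−T)/C]×100, with Student's t test.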

Assay [2] deals with T1, Polyunsaturated fatty acid 5-lipoxygenase (Rattus norvegicus, UniProt P12527).
T1 sequence (P12527 whole entry): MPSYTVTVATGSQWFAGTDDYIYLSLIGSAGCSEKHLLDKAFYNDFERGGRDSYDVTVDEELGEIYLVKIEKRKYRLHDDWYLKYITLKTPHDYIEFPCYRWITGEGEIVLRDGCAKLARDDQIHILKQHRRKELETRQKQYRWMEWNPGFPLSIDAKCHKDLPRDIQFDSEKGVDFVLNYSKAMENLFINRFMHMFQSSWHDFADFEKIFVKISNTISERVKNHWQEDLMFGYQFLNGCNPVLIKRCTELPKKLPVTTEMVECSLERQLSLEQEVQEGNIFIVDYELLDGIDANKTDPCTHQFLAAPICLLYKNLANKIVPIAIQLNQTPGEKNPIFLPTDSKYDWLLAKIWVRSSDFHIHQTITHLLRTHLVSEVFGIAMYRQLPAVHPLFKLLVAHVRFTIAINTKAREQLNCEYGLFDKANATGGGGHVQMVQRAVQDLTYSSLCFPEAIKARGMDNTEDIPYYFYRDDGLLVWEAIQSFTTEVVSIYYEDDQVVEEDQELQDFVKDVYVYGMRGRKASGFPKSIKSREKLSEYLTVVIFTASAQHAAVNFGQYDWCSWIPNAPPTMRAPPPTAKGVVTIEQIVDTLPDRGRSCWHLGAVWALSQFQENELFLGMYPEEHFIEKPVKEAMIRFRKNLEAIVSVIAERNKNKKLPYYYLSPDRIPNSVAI
Nature of the assay: Ability to inhibit 5-lipoxygenase by using a crude preparation of the cytosolic enzyme from the rat basophilic leukemia (RBL-1) cell line. Format: cell-based. The essentials:
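Crude cytosolic enzyme (supernatant) from RBL-1 cells, amount giving net 3300–3800 dpm 5-HETE (9–20 μg cell protein/assay). Enzyme is preincubated 5 min at 37 °C, pH 7.0, with compound (in 5% DMSO/Tris pH 8.5) in phosphate buffer with EDTA, gelatin, glutathione, CaCl2 and 0.012 mM indomethacin. Reaction is started with 0.042 mM final [14C]arachidonic acid and stopped by freezing after 2 min.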

The subject of assay [3] is Mus musculus. Nature of the assay: Percentage inhibition of the mouse arachidonic acid induced ear edema assay (AA) at a dose of 100 ug/ear. Format: functional. The essentials: as §1
In a further assay the target is T2, Cyclooxygenase (Bos taurus, UniProt O62664+O62698).
T2 sequence (O62664 whole entry): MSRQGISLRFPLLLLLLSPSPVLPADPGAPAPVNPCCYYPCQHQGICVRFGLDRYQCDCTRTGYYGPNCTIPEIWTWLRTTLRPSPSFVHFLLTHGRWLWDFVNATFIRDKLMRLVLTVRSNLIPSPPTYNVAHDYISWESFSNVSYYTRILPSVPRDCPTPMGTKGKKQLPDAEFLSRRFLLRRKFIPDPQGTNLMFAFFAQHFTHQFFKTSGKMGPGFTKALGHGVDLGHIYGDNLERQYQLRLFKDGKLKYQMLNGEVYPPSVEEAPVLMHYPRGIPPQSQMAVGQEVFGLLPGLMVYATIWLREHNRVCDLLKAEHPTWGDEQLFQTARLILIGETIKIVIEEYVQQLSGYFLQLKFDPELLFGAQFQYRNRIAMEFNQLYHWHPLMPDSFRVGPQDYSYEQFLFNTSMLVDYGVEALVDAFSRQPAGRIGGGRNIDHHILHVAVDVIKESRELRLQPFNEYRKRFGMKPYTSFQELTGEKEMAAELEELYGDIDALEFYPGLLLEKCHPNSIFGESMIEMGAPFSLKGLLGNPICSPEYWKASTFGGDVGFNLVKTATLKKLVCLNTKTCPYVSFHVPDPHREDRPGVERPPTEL
T2 sequence (O62698 whole entry): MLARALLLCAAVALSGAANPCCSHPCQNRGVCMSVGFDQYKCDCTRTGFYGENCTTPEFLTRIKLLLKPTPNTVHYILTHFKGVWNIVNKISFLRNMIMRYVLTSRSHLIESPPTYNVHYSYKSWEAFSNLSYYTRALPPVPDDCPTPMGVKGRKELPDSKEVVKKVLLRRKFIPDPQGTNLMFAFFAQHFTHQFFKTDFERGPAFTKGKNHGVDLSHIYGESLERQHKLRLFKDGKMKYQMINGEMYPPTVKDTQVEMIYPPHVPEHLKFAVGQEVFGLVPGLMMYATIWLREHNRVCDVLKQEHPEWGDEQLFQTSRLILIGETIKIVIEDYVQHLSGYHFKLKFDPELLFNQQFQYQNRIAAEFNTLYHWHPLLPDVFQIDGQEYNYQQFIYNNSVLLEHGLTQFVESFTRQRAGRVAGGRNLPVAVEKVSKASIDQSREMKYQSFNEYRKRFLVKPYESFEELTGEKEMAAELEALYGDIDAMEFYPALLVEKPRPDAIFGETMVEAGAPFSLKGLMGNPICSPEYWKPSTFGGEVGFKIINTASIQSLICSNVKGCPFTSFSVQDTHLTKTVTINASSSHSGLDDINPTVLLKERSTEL
The experiment in a line: In vitro inhibition of Prostaglandin G/H synthase in BSV cell line. Format: cell-based.

The target of assay [4] is T3, Polyunsaturated fatty acid 5-lipoxygenase (Rattus norvegicus) (UniProt P12527).
T3 sequence (whole entry): T1 sequence (P12527 whole entry)
The experiment in a line: Ability to inhibit 5-lipoxygenase by using a crude preparation of the cytosolic enzyme from the rat basophilic leukemia (RBL-1) cell line at a concentration of 25 uM. Format: cell-based.

The test system of assay [5] is Mus musculus. Nature of the assay: percentage inhibition of the mouse arachidonic acid induced ear edema assay (AA) (Dose is 100 ug/ear). Format: functional. The gist of the method: as §1
Assay [6] addresses Cyclooxygenase (Bos taurus) (UniProt O62664+O62698). Nature of the assay: Ability to inhibit Prostaglandin G/H synthase by using the bovine seminal vesicle enzyme assay on BSV cell line at a concentration of 75 uM. Format: tissue-based. The essentials:
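Bovine seminal vesicle cyclooxygenase (40 μg) with Tris pH 8.5 and cofactors (glutathione, epinephrine, EDTA) is chilled on ice. Compound in DMSO diluted with Tris is added, then preincubated 2 min at 37 °C. [14C]arachidonic acid (0.2 μCi/mL in 0.1 mM sodium arachidonate) is added and the reaction runs 10 min. Duplicates are run; values are the percent inhibition at the concentration shown.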

`CCOC(=O)CCCCc1ccc2ccccc2c1O` displayed an ED50 in the assay with Mus musculus [1] of 40 ug ear-1. In addition, the values for the IC50 (in assay [2]; against Cyclooxygenase) were 0.011 µM and 18 µM, respectively. Moreover, the Inhibition in the assay with Mus musculus [3] stood at 74%.
In the same order, the values of `C=CCc1ccc2ccccc2c1O` are 4.4 ug ear-1, 0.056 µM, 18 µM and 91%.
For the compound `Oc1cccc2ccccc12` [1-NAPHTHOL], the IC50 worked out at 3.6 µM in assay [2] and 2 µM at Cyclooxygenase. The compound further had an Inhibition with Mus musculus [3] of 59%.
In the case of `CC(=O)Nc1c(Cc2ccccc2)ccc2ccccc12`, the Inhibition in the assay on Mus musculus [3] stood at 8%. Besides, the inhibition in assay [4] is 13%.
In the case of `Oc1cc(Cc2ccccc2)cc2ccccc12`, the IC50 in assay [2] was determined as 0.69 µM; on Cyclooxygenase, 2.7 µM. In the assay on Mus musculus [3], this compound came in with an Inhibition of 28%.
Take `COc1ccc2c(c1)c(CC(=O)O)c(C)n2C(=O)c1ccc(Cl)cc1` [INDOMETHACIN]: the ED50 in the assay with Mus musculus [1] turned out to be 780 ug ear-1. Also, the Inhibition with Mus musculus [3] is 20%. The inhibition in assay [4] was found to be 47%.
Take `Oc1ccc2ccccc2c1Cc1ccccc1`: the IC50 in assay [2] amounted to 3.9 µM; against Cyclooxygenase it was 16 µM. Also, the Inhibition in the assay on Mus musculus [5] was found to be 23%.
With `Oc1ccc(Cc2ccccc2)c2ccccc12`, the IC50 in assay [2] stood at 0.82 µM; at Cyclooxygenase, 5.9 µM. This compound showed an Inhibition in the assay with Mus musculus [3] of 42%.
As to `O=C(O)c1c(Cc2ccccc2)ccc2ccccc12`, the inhibition turned out to be 15% in assay [6] and 2% in assay [4]. This compound came in with an Inhibition in the assay with Mus musculus [3] of 0%.
Turning to `OCc1ccccc1/C=C/Cc1cc2c(cc1O)CCO2`, the ED50 with Mus musculus [1] was found to be 55 ug ear-1. Besides, the results for the IC50 (in assay [2]; on Cyclooxygenase) were 0.25 µM and 57 µM, respectively. The compound further yielded an Inhibition with Mus musculus [3] of 52%.
For `CCOC(=O)/C=C/c1ccc2ccccc2c1O`, the IC50 stood at 0.045 µM in assay [2] and 11 µM on Cyclooxygenase. The Inhibition with Mus musculus [3] is 0%.
In the same order, the values of `Oc1cc2ccccc2cc1Cc1ccccc1` are 7.2 µM, 35 µM and 33%.
In assay [6], `CCOC(=O)c1ccc2ccccc2c1O` showed an inhibition of 0%. Also, half-maximal inhibition in assay [2] (IC50) required 25 µM. Further, the Inhibition in the assay on Mus musculus [3] is 0%.
As to `OCCOc1c(Cc2ccccc2)ccc2ccccc12`, the inhibition in assay [6] turned out to be 28%. The same compound yielded an IC50 in assay [2] of 40 µM. Besides, the Inhibition with Mus musculus [3] is 12%.
As for `Cl.Nc1c(Cc2ccccc2)ccc2ccccc12`, the IC50 in assay [2] was 9.1 µM; against Cyclooxygenase it was 18 µM. The Inhibition with Mus musculus [3] was 35%.
With `COc1c(Cc2ccccc2)ccc2ccccc12`, the inhibition in assay [6] turned out to be 0%. In addition, in assay [2], half-maximal inhibition (IC50) was put at 55 µM. The same compound gave an Inhibition in the assay with Mus musculus [3] of 5%.
For `CC(C)(C)c1ccc2ccccc2c1O`, the half-inhibitory concentration (IC50) in assay [2] was found to be 0.18 µM; at Cyclooxygenase it was 37 µM. Besides, the Inhibition in the assay with Mus musculus [3] is given as 67%.
For the compound `CC(=O)Oc1c(Cc2ccccc2)ccc2ccccc12`, the Inhibition in the assay on Mus musculus [3] was found to be 63%. The 50% inhibitory concentration (IC50) on Cyclooxygenase is 240 µM.
`CCOC(=O)CCc1ccc2ccccc2c1O`: the IC50 in assay [2] was found to be 0.058 µM; against Cyclooxygenase, 13 µM. Also, in the assay with Mus musculus [3], the Inhibition is 69%.
On the same counts, the results for `Oc1c(Cc2ccccc2)cccc1Cc1ccccc1` are 8.8 µM, 52 µM and 21%.
For `O=C(O)CCCCc1ccc2ccccc2c1O`, the concentration for half-maximal inhibition (IC50) stood at 4.2 µM in assay [2] and 720 µM against Cyclooxygenase. The Inhibition in the assay with Mus musculus [3] is given as 9%.
As for `CC(Cc1ccc(O)c(O)c1)C(C)Cc1ccc(O)c(O)c1` (stereo unspecified) [NORDIHYDROGUAIARETIC ACID], the Inhibition in the assay on Mus musculus [3] is reported as 25%. The same compound displayed an IC50 against Cyclooxygenase of 14 µM.
Regarding `COc1c(OC)c(OC(C)=O)c2cc(Cl)ccc2c1OC(C)=O` [LONAPALENE], in assay [6], the inhibition turned out to be 0%. The compound further gave an ED50 in the assay with Mus musculus [1] of 100 ug ear-1. Moreover, it took 0.7 µM to reach half-maximal inhibition in assay [2] (IC50). The Inhibition in the assay with Mus musculus [3] turned out to be 50%.
Compound `O=C1CCN(c2ccccc2)N1` [PHENIDONE] had an inhibition in assay [6] of 31%. This compound gave an ED50 in the assay with Mus musculus [1] of 41 ug ear-1. This compound showed an Inhibition in the assay on Mus musculus [3] of 58%.
As for `Cc1ccc2ccccc2c1O`, the 50% inhibitory concentration (IC50) was 0.13 µM in assay [2] and 3 µM on Cyclooxygenase. The same compound registered an Inhibition in the assay on Mus musculus [3] of 73%.
As to `O=C(c1ccccc1)c1ccc2ccccc2c1O`, the inhibition in assay [6] was 26%. The compound further had a concentration for half-maximal inhibition (IC50) in assay [2] of 20 µM. Also, in the assay on Mus musculus [3], the Inhibition turned out to be 30%.
In the case of `CC(c1ccccc1)c1ccc2ccccc2c1O` (stereo unspecified), the IC50 came out at 0.07 µM in assay [2] and 8.7 µM against Cyclooxygenase. The compound also displayed an Inhibition in the assay with Mus musculus [3] of 45%.
In assay [6], `Oc1ccccc1Cc1ccccc1` displayed an inhibition of 22%. In assay [2], the IC50 was determined as 63 µM. The same compound displayed an Inhibition with Mus musculus [3] of 32%.
In the case of `CCOC(=O)CCCC(=O)c1ccc2ccccc2c1O`, the inhibition in assay [6] was 12%; in assay [4], 23%. Also, the Inhibition in the assay with Mus musculus [3] was determined as 13%.
Turning to `CCOC(=O)CCC/C(=N\O)c1ccc2ccccc2c1O`, in assay [6], the inhibition is 27%. In assay [2], this compound registered an IC50 of 2.7 µM. Further, the Inhibition with Mus musculus [3] was 29%.
In the same order, the values of `O=C1C=C(Cc2ccccc2)C(=O)c2ccccc21` are 16%, 0.29 µM and 59%.
Consider `Oc1c(Cc2ccccc2)ccc2ccccc12`, for which the ED50 in the assay on Mus musculus [1] is 9.4 ug ear-1. Besides, the IC50 in assay [2] amounted to 0.019 µM; against Cyclooxygenase, 3.4 µM. Further, in the assay with Mus musculus [3], the Inhibition was determined as 82%.
Take `Oc1c(/C=C\c2ccccc2)ccc2ccccc12`: the IC50 was found to be 0.16 µM in assay [2] and 13 µM on Cyclooxygenase. This compound registered an Inhibition in the assay on Mus musculus [3] of 65%.

In general, IC50 refers to the concentration that inhibits the measured activity by half. A lower IC50 goes with greater potency in that assay. As usually defined, the Inhibition is the percentage by which the read-out fell short of the control. The low end stands for little suppression, the high end for strong suppression. The term inhibition denotes the share of the control response that was lost under treatment. Low values mean a response near the control, high ones a response far below the control.
